Screening data deposited in PubChem by several laboratories.
The list is not random: actives were taken first. Their share in the collection is about 2.3%.
Myeloid diff MLP: promotes myeloid progenitor differentiation. AID 624256. calls only at 10 µM. ER-HoxA9 myeloid progenitors, lysozyme-GFP differentiation, flow cytometry. 360,000 tested, 1% active;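 active means normalized GFP-positive differentiation at or above the plate's own cutoff, the solvent-only control mean plus 3 SD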;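 further: cells exposed to compound for four days before flow analysis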
HNF4A DNA FP: change in binding of human HNF4 alpha to DNA; P41235; HNF4a-FITC DNA binding, fluorescence polarization, 1 h; activity change, % at 10 µM; 360,000 tested, 0.3% active; AID 1224865; in the data active means activity change above about 30%, passing the limit was not always enough
Target sequence (P41235 whole entry, looked up): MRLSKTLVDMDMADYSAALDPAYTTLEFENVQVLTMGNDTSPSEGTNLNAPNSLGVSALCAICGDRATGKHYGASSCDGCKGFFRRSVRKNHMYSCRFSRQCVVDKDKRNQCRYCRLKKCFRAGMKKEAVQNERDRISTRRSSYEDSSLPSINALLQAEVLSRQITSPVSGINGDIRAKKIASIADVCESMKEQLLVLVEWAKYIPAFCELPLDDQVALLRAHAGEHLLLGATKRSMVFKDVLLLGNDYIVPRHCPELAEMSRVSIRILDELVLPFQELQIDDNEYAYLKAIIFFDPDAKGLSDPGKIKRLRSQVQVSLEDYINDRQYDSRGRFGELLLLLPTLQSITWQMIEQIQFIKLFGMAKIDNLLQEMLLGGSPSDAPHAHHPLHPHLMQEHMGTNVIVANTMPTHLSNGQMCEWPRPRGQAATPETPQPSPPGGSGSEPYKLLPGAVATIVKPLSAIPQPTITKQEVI
Rpn11 block: blocks the human proteasome subunit Rpn11; human 26S proteasome, Ub4-pepOG fluorescence polarization; 20S core pre-blocked with epoxomicin; inhibition, % at 20 µM; 360,000 tested, 0.59% active; AID 588493;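 active means inhibition at 20 µM, scaled to each plate's controls, above about 33%, limit read from the data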
CSN deneddyl inh: inhibitors of human CSN-mediated cullin deneddylation; Q92905; Purified CSN, SCF-Nedd8-OG deneddylation, fluorescence polarization; inhibition, % at 12.5 µM; 360,000 tested, 0.38% active; AID 651999;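 active means pattern-corrected inhibition above about 35%, with an unprinted fluorescence ratio check between 0.5 and 1.5, limit read from the data, passing the limit was not always enough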;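 further: 0% = enzyme with substrate and 100% = substrate without enzyme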
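Test system: purified human Csn5 enzyme expressed in HEK293T cells. Amount: 0.24 nM enzyme. Reagent: SCFSkp2-Nedd8OG substrate at 10 nM final. Schedule: 90 min incubation of compound, enzyme and substrate at room temperature. Detection: fluorescence polarization. Read-out: % inhibition of substrate cleavage by Csn5.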
TPT1 inhibitor: C. albicans TPT1 enzyme inhibition; inhibition, % at 5 µM; AID 1962; 300,000 tested, 0.81% active; recombinant caTPT1, FP RNA substrate dephosphorylation;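 active means inhibition above the mean of all tested compounds plus 3 SD, set per screening campaign, cut at about 24% in these data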;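 further: plate controls were DMSO alone for no effect and ferristatin control at 100 nM for full effect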
caTPT1 confirm: TPT1 (C. albicans) inhibition, confirmation; shares compounds with TPT1 inhibitor; recombinant caTPT1, fluorescence polarization, RNase T1 coupled; inhibition, % at 5 µM; 2,400 tested, 74% active; AID 2149;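 active means inhibition above the primary screen limit, the mean inhibition of all tested compounds plus 3 SD, cut at about 25% in these data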
RNase T1 inh: RNase T1 inhibition in TPT1 counter-screen; RNase T1 cleavage, fluorescence polarization, 1536-well; inhibition, % at 5 µM; shares compounds with TPT1 inhibitor; 2,400 tested, 83% active; AID 2153;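 active means inhibition above the solvent-only control well mean plus 3 SD, limit set per screening run, cut at about 23% in these data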;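 further: plate controls were DMSO wells with enzyme for no effect and wells without RNase T1 for full effect; inhibitors block cleavage so intact labeled substrate keeps polarization high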
Starred values were filed as active, the others as inactive; i = inactive; ? = inconclusive; / = no result shown; + = active, no number.

SMILES | Myeloid diff MLP | HNF4A DNA FP | Rpn11 block | CSN deneddyl inh | TPT1 inhibitor | caTPT1 confirm | RNase T1 inh
Cc1nn2c(=O)cc(COC(=O)c3c(F)cccc3Cl)nc2s1 | i | -1 | -8 | -6 | / | / | /
CC(=O)c1c(C)[nH]c(C(=O)OC(C)C(=O)NC2CCCCC2)c1C (stereo unspecified) | i | 5 | 2 | -1 | / | / | /
O=C(O)c1ccccc1OCC1CCCO1 (stereo unspecified) | i | -2 | 5 | 0 | 1 | / | /
N#CC1=C(N)OC2=C(CC/C2=C\c2ccc(F)cc2)C1c1ccc(F)cc1 (stereo unspecified) | / | / | / | / | 103* | 95* | 102*
Cn1cc(/C=C/c2cc[n+](C)cc2)c2cc(F)ccc21 | ? | 20 | / | -74 | 40* | 49* | 56*
CCN1CCN(c2nc3c(c(=O)[nH]c(=O)n3C)n2CCSc2nc3ccccc3s2)CC1 | i | -1 | 2 | 0 | 3 | / | /
COCCNCC(=O)Nc1ccccc1Sc1ccccc1 | i | -3 | 1 | 6 | -5 | / | /
N#C/C(=C/c1ccncc1)c1nc2ccccc2s1 | i | 6 | / | 13 | 30* | 14 | 21
O=C1CC(=O)N(CCc2ccccc2)C(=O)N1CCc1ccccc1 | i | 4 | 24 | 0 | 40* | 5 | 9
Cc1cc(Sc2nc(N(C)C)nc(N(C)C)n2)nc(Cl)n1 | i | 1 | -3 | 2 | 2 | / | /
COC(=O)c1ccc(/C(O)=C(\C#N)c2nc3ccccc3s2)cc1 | i | 3 | 2 | -2 | 3 | / | /
CCN(CC)c1ccc2cc(-c3nc4ccccc4n3C)c(=O)oc2c1 | ? | 9 | 9 | 11 | 81* | 81* | 85*
Cc1ccc(C2C(C#N)=C(N)SC(N)=C2C#N)o1 | / | / | / | / | 66* | 34* | 46*
CC/C(=N\Nc1ccc([N+](=O)[O-])cc1)c1ccccc1 | i | 21 | / | 13 | 39* | 47* | 60*
CC(=O)Nc1cccc(-c2cc(NC=O)c3ncc(-c4ccc(C(C)=O)cc4)n3c2)c1 | i | 9 | 7 | 7 | / | / | /
C=CCNC(=S)Nc1sc2c(c1C(=O)OCC)CC(C)(CC)OC2 (stereo unspecified) | i | -3 | -2 | 4 | 3 | / | /
COc1cc2c(cc1OC)-c1cc(OCCN3CCOCC3)nc(=O)n1CC2 | + | 3 | 16 | 12 | 25* | 32* | 44*
COc1ccc(Oc2cnc3ccccc3n2)cc1 | i | -4 | -6 | 1 | 66* | 4 | 5
O=C1c2ccccc2S(=O)(=O)c2cc(N3CCC(C(=O)N4CCCCC4)CC3)ccc21 | / | / | / | / | 58* | 78* | 88*
CCOC(=O)c1cc(C#N)c(SCC(N)=O)[nH]c1=O | i | -16 | -10 | -3 | 32* | 40* | 50*
CCc1nnc(NC(=O)CSc2sc3c(O)cc(=O)[nH]c3c2C#N)s1 | / | -35 | 61* | 30 | 49* | 14 | 18
O=C(C1=NN(c2ccccc2)C2C(=O)N(c3ccccc3Cl)C(=O)C12)c1ccccc1 (stereo unspecified) | i | 10 | -1 | 4 | 31* | 32* | 46*
O=C(NCCOc1ccccc1)C1C(=O)Nc2ccccc2C(=O)N1C1CCCCC1 (stereo unspecified) | i | 1 | / | 3 | / | / | /
COc1ccccc1N1CCN(C(=O)c2ccc3c(c2)NC(=O)C(CSCc2ccccc2C)N3)CC1 (stereo unspecified) | / | / | / | / | 75* | 15 | 26*
CCn1ccnc1CNC(=O)CC1C(=O)NCCN1CC(c1ccccc1)c1ccccc1 (stereo unspecified) | i | 7 | -5 | 2 | -8 | / | /
SMILES | Myeloid diff MLP | HNF4A DNA FP | Rpn11 block | CSN deneddyl inh | TPT1 inhibitor | caTPT1 confirm | RNase T1 inh
COc1ccc2nc(Nc3nc(C)c(CCC(C)C)c(=O)[nH]3)nc(C)c2c1 | i | 4 | 0 | 2 | 25* | 3 | 7
Cc1ccc(NC(=O)c2cccc(C(F)(F)F)c2)cc1NC(=O)c1[nH]cnc1C(N)=O | i | 0 | -5 | 4 | / | / | /
Cc1ccc(C)c(N2C(=N)S/C(=C\c3ccc(-c4ccccc4C(=O)O)o3)C2=O)c1 | i | 18 | 37 | 4 | 59* | 41* | 53*
CC1CCN(CCCNC(=O)c2ccc(CS(=O)(=O)Cc3ccccc3F)o2)CC1 | i | 3 | 5 | 0 | / | / | /
O=C(NCc1ccncc1)C1CCCN(S(=O)(=O)c2cc(Cl)ccc2Cl)C1 (stereo unspecified) | i | 1 | -3 | 3 | -2 | / | /
CCCCN1C(=O)/C(=C/C=C2/CC(C)(C)CN2C)SC1=S | i | -78 | / | -95 | 169* | 174* | 160*
